{"data": "Experimental data from different studies", "note": "Each line is one published result; the experiments were not run side by side."}
{"SMILES": "CO[C@H]1/C=C/O[C@@]2(C)Oc3c(C)c(O)c4c(O)c(c(/C=N/N5CCN(C)CC5)c(O)c4c3C2=O)NC(=O)/C(C)=C\\C=C\\[C@H](C)[C@H](O)[C@@H](C)[C@@H](O)[C@@H](C)[C@H](OC(C)=O)[C@@H]1C", "target or system": "Mycolicibacterium phlei", "test": "microbial growth", "endpoint": "MIC", "value": "0.03 µg/mL"}
{"SMILES": "c1ccc(-c2ccc(C(c3ccccc3)n3ccnc3)cc2)cc1 (stereo not shown)", "target or system": "Vesicular stomatitis virus", "test": "viral entry, inhibitor", "test system": "Vero C1008", "conditions": "pseudovirus", "endpoint": "IC50", "value": "30 to 40 µM"}
{"SMILES": "CCCCCCCc1cc(=O)c2ccccc2[nH]1", "target or system": "HEK293", "test": "cell growth or viability", "endpoint": "IC50", "value": "> 10 µM"}
{"SMILES": "Cc1ccc2c(CNCC3(N4CCCC4)COC3)c[nH]c2c1", "target or system": "GBM6", "test": "cell growth or viability", "conditions": "30 µM, 48 h", "endpoint": "viability", "value": "60.6%"}
{"SMILES": "N.N.[Cl][Pt][Cl]", "target or system": "SK-MEL-28", "test": "cell growth or viability, resazurin", "conditions": "dark", "endpoint": "EC50", "value": "3.12 µM"}
{"SMILES": "Cc1ccc(-c2nc3ccc(C)cn3c2CC(=O)N(C)C)cc1", "target or system": "Mycobacterium avium", "test": "microbial growth", "conditions": "6 days", "endpoint": "MIC", "value": "> 50 µM"}
{"SMILES": "CNCCN(C)C(=O)Oc1c(Br)c(C)nc(C)c1-c1ccc(Oc2ccc(OC(F)(F)F)cc2)cc1", "target or system": "HEK293", "test": "cell growth or viability", "endpoint": "IC50", "value": "> 10 µM"}
{"SMILES": "Cc1cccc2c(CNCC3(N4CCCC4)COC3)c[nH]c12", "target or system": "T98G", "test": "cell growth or viability", "conditions": "30 µM, 48 h", "endpoint": "viability", "value": "34.1%"}
{"SMILES": "CO[C@H]1/C=C/O[C@@]2(C)Oc3c(C)c(O)c4c(O)c(c(/C=N/N5CCN(C)CC5)c(O)c4c3C2=O)NC(=O)/C(C)=C\\C=C\\[C@H](C)[C@H](O)[C@@H](C)[C@@H](O)[C@@H](C)[C@H](OC(C)=O)[C@@H]1C", "target or system": "Mycobacterium avium", "test": "microbial growth", "test system": "ATCC25291", "endpoint": "MIC", "value": "3.1 µg/mL"}
{"SMILES": "O=C(NC1CCC(CN2CCC(c3c[nH]c4ccccc34)CC2)CC1)c1cn(Cc2ccccc2)c2ccccc12 (stereo not shown)", "target or system": "HEK293", "test": "cell growth or viability", "endpoint": "IC50", "value": "> 10 µM"}
{"SMILES": "C#C[C@]1(O)CC[C@H]2[C@@H]3CCc4cc(O)ccc4[C@H]3CC[C@@]21C", "target or system": "Vesicular stomatitis virus", "test": "viral entry, inhibitor", "test system": "Vero C1008", "conditions": "pseudovirus", "endpoint": "IC50", "value": "25 to 70 µM"}
{"SMILES": "O=C(NC1CCC(CN2CCC(c3c[nH]c4ccccc34)CC2)CC1)c1[nH]c(=O)[nH]c(=O)c1F (stereo not shown)", "target or system": "HEK293", "test": "cell growth or viability", "endpoint": "IC50", "value": "> 10 µM"}
{"SMILES": "O=c1c2ccccc2[se]n1-c1ccccc1", "target or system": "HEK293", "test": "cell growth or viability, MTT", "conditions": "125 µM, 72 h", "endpoint": "inhibition", "value": "43%"}
